From ChEMBL document CHEMBL1250480, “Design, synthesis and qualitative structure-activity evaluations of novel hexahydropyrano[3,2-c][1,2]diazepin-3(4H)-one and tetrahydropyrano[3,2-b]pyrrol-2(1H)-one derivatives as anticancer agents” (Eur J Med Chem, 2010)

Legend:
Format in all cases: functional, cell-based
A549 = experiment: Cytotoxicity against human A549 cells after 48 hrs by SRB assay; conditions: A549, 48 h
Summary of the method: (§1)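 Cells grown in RPMI-1640 with 10% FBS and antibiotics at 37 °C, 5% CO2. Agents from fresh 1 mg/ml DMSO stocks were diluted in medium and applied for 48 h at 37 °C in triplicate wells. Cells were fixed with cold 50% TCA, stained with 0.4% SRB, and the dye solubilized in 10 mM Tris pH 10.5 before reading A570. IC50 is the concentration giving 50% reduction in net protein increase versus untreated cells, after blank correction. Values are the mean ± SEM of at least two independent runs.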

DU-145 = experiment: Cytotoxicity against human DU145 cells after 48 hrs by SRB assay; conditions: DU-145, 48 h; summary of the method: as §1
HCT-116 = experiment: Cytotoxicity against human HCT116 cells after 48 hrs by SRB assay; conditions: HCT-116, 48 h; summary of the method: as §1
SK-BR-3 = experiment: Cytotoxicity against human SK-BR-3 cells after 48 hrs by SRB assay; conditions: SK-BR-3, 48 h; summary of the method: as §1
SK-N-SH = experiment: Cytotoxicity against human SK-N-SH cells after 48 hrs by SRB assay; summary of the method: as §1

Row | Structure (SMILES) | IC50 (A549) [µM] | IC50 (DU-145) [µM] | IC50 (HCT-116) [µM] | IC50 (SK-BR-3) [µM] | IC50 (SK-N-SH) [µM]
1 | CO[C@@H]1CC=C2NN(c3ccc(C)cc3)C(=O)CC[C@]2(c2ccccc2)O1 | 3.17 | 2.2 | 2.5 | 2.7 | 1.7
2 | COc1ccc(N2NC3=CC[C@@H](OC)O[C@@]3(c3ccccc3)CCC2=O)cc1 | 5.1 | 4.1 | 3.1 | 2.4 | 4.6
3 | CO[C@@H]1CC=C2N(c3cc(Cl)cc(Cl)c3)C(=O)C[C@]2(c2ccccc2)O1 | 7.53 | 8.17 | 11.2 | 6.54 | 9.67
4 | CO[C@@H]1CC=C2N(c3ccccn3)C(=O)C[C@]2(c2ccccc2)O1 | 6.11 | 8.3 | 7.3 | 1.1 | 5.1
5 | CO[C@@H]1CC=C2NN(c3ccccn3)C(=O)CC[C@]2(c2ccccc2)O1 | 1.48 | 1.29 | 1.4 | 1.12 | 2.1
6 | CO[C@@H]1CC=C2N(c3c[nH]c4ccccc34)C(=O)C[C@]2(c2ccccc2)O1 | 5.2 | 7.33 | 7.13 | 2.3 | 8.2
7 | CO[C@@H]1CC=C2N(c3ccc(C)cc3)C(=O)C[C@]2(c2ccccc2)O1 | 3.92 | 4.4 | 4.3 | 1.1 | 3.5
8 | COc1cc(OC)cc(N2NC3=CC[C@@H](OC)O[C@@]3(c3ccccc3)CCC2=O)c1 | 2.9 | 2.4 | 2.1 | 1.2 | 3.2
9 | CO[C@@H]1CC=C2NN(c3c[nH]c4ccccc34)C(=O)CC[C@]2(c2ccccc2)O1 | 1.11 | 1.13 | 1.1 | 1.2 | 1
10 | CO[C@@H]1CC=C2NN(c3ccc([N+](=O)[O-])cc3)C(=O)CC[C@]2(c2ccccc2)O1 | 9.49 | 9.2 | 8.7 | 7.7 | 7.3
11 | COc1cc(OC)cc(N2C(=O)C[C@]3(c4ccccc4)O[C@H](OC)CC=C23)c1 | 4.11 | 6.1 | 6.1 | 1.1 | 7.2
12 | CO[C@@H]1CC=C2N(c3ccc([N+](=O)[O-])cc3)C(=O)C[C@]2(c2ccccc2)O1 | 7.15 | 8.1 | 8 | 6.3 | 9.4
13 | CO[C@@H]1CC=C2NN(c3cc(Cl)cc(Cl)c3)C(=O)CC[C@]2(c2ccccc2)O1 | 6.13 | 8.46 | 6.52 | 6.35 | 7.11
14 | CO[C@@H]1CC=C2N(c3ccc4[nH]ccc4c3)C(=O)C[C@]2(c2ccccc2)O1 | 5.1 | 4.1 | 5.3 | 1.3 | 4.4
